Structures are written as SMILES.

Series [1] is described as follows: In vitro cytotoxicity, Neutral Red assay. Type of series: cell-based. The following applies: human, KB oral epidermal carcinoma cells. In a few lines:
(§1)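 Cells grown in RPMI-1640 with 10% bovine calf serum and amikacin (60 mg/L), 37°C, 5% CO₂, 95% humidity. Seeded at 25,000 cells/well, grown 24 h. Test samples diluted in serum-free medium, exposure 48 h. Viable cells counted by Neutral Red uptake; % viability loss against vehicle control. IC50 from dose curves, triplicate, means reported.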

Series [2] can be described thus: In vitro cytotoxicity, Neutral Red assay. Type of series: cell-based. The following applies: pig, LLC-PK11 pig kidney epithelial cells. In a few lines:
(§2)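 Cells were kept in RPMI-1640 with 10% bovine calf serum and amikacin 60 mg/L at 37 °C, 5% CO₂. They were seeded at 25,000 cells/well and grown 24 h, then exposed 48 h to test compound diluted in serum-free medium, tested up to 25 μg/ml. Viability was read by Neutral Red, as % decrease versus vehicle. IC50 came from dose curves, in triplicate, with doxorubicin as reference.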

A short description of series [3]: In vitro cytotoxicity, Neutral Red assay. The format is cell-based. The note with it: human, SK-MEL malignant melanoma cells. In a few lines:
as §2

A short description of series [4]: In vitro cytotoxicity, Neutral Red assay. The format is cell-based. The note with it: human, SK-OV-3 ovary carcinoma cells. The method in brief: as §1
Series [5] can be described thus: In vitro cytotoxicity, Neutral Red assay. Type of series: cell-based. The note with it: African green monkey, Vero cells (kidney fibroblasts). The method in brief:
as §2

Another series has as its system NF-κB. Type of series: cell-based, human. The note with it: Homo sapiens, SW1353, read-out: NF-κB IC50. In a few lines: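 SW1353 cells were grown in DMEM/F12 with 10% FBS and electroporated with an NF-κB luciferase plasmid (50 μg/mL; 160 V, one 70-ms pulse). They were plated at 1.25 × 10⁵ cells/well for 24 h. […] Parthenolide was the reference; Sp-1 served as control factor.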

The nature of series [6]: In vitro cytotoxicity, Neutral Red assay. The following applies: human, BT-549 breast ductal carcinoma cells. The format is cell-based. The method in brief: as §2
The conditions of series [7]: cited from earlier work.
A further series addresses iNOS (Mus musculus, UniProt P29477). The series can be described thus: iNOS inhibitory assay in LPS-induced mouse macrophages. Type of series: cell-based. The note with it: LPS-induced RAW264.7 macrophages.

On to `O=c1oc2ccccc2n1CCCCCCN1CCN(CCCn2c(=O)oc3ccccc32)CC1` [Compound 5m, 3-(3-(4-(6-(2-oxobenzo[d]oxazol-3(2H)-yl)hexyl)piperazin-1-yl)propyl)benzo[d]oxazol-2(3H)-one], for which the IC50 at 48 h in series [1], in series [2], in [3], in [4], in [5] and in series [6] was more than 25 µg/mL each time. In the series with NF-κB, the IC50 was more than 25 µg/mL.

With `O=C(c1ccccc1)c1ccc2[nH]c(=O)sc2c1` [Compound S-14080], the “anti-inflammatory and antinociceptive activities (in words)” value in series [7] was “superior to acetylsalicylic acid and equivalent to glafenine”.

Consider `O=c1sc2ccccc2n1CCCN1CCN(CCn2c(=O)sc3ccccc32)CC1` [Compound 5b, 3-(3-(4-(2-(2-oxobenzo[d]thiazol-3(2H)-yl)ethyl)piperazin-1-yl)propyl)benzo[d]thiazol-2(3H)-one], for which the IC50 at 48 h in series [1], in [3], in series [4], in [5] and in [6] was more than 25 µg/mL throughout. In addition, the IC50 in the series on NF-κB was more than 25 µg/mL.

Regarding `O=c1sc2ccccc2n1CCCCN1CCN(CCn2c(=O)sc3ccccc32)CC1` [Compound 5d, 3-(2-(4-(4-(2-oxobenzo[d]thiazol-3(2H)-yl)butyl)piperazin-1-yl)ethyl)benzo[d]thiazol-2(3H)-one], the IC50 at 48 h in [1], in series [2], in series [3], in series [4], in [5] and in [6] was more than 25 µg/mL each time. In addition, the IC50 in the series with NF-κB is more than 25 µg/mL.

Turning to `O=c1sc2ccccc2n1CCN1CCN(CCn2c(=O)sc3ccccc32)CC1` [Compound 3b, 3,3′-(2,2′-(piperazine-1,4-diyl)bis(ethane-2,1-diyl))dibenzo[d]thaizol-2(3H)-one], the IC50 at 48 h in series [1], in series [2], in series [3], in [4], in series [5] and in [6] was more than 25 µg/mL each time. The IC50 in the series on NF-κB was more than 25 µg/mL.

Take `O=c1oc2ccccc2n1CCCCN1CCN(CCCCn2c(=O)oc3ccccc32)CC1` [Compound 3e, 3,3′-(piperazine-1,4-diylbis(butane-4,1-diyl))bis(benzo[d]oxazol-2(3H)-one)]: the IC50 at 48 h in series [1], in [2], in series [3], in [4], in [5] and in series [6] was more than 25 µg/mL throughout. In addition, at iNOS, the “iNOS inhibitory activity (in words)” value is “no activity”. In addition, the IC50 in the series on NF-κB was more than 25 µg/mL.

On to `O=c1sc2ccccc2n1CCCN1CCN(CCCn2c(=O)sc3ccccc32)CC1` [Compound 3d, 3,3′-(piperazine-1,4-diylbis(propane-3,1-diyl))bis(benzo[d]thiazol-2(3H)-one)], for which the IC50 at 48 h in series [1], in series [3], in series [4], in [5] and in series [6] was more than 25 µg/mL each time. Besides, the IC50 in the series with NF-κB is more than 25 µg/mL.

Take `O=c1oc2ccccc2n1CCCN1CCN(CCn2c(=O)oc3ccccc32)CC1` [Compound 5a, 3-(3-(4-(2-(2-oxobenzo[d]oxazol-3(2H)-yl)ethyl)piperazin-1-yl)propyl)benzo[d]oxazol-2(3H)-one]: the IC50 at 48 h in series [1], in series [2], in [3], in series [4], in series [5] and in series [6] was more than 25 µg/mL each time. Moreover, in the series with NF-κB, the IC50 is more than 25 µg/mL.

In the case of `O=c1oc2ccccc2n1CCN1CCN(CCn2c(=O)oc3ccccc32)CC1` [Compound 3a, 3,3′-(piperazine-1,4-diylbis(ethane-2,1-diyl))bis(benzo[d]oxazol-2(3H)-one)], the IC50 at 48 h in series [1], in series [2], in series [3], in series [4], in series [5] and in [6] was more than 25 µg/mL in each case. For the same molecule, the IC50 in the series with NF-κB is more than 25 µg/mL.

On to `O=c1oc2ccccc2n1CCCCCN1CCN(CCCCn2c(=O)oc3ccccc32)CC1` [Compound 5o, 3-(5-(4-(4-(2-oxobenzo[d]oxazol-3(2H)-yl)butyl)piperazin-1-yl)pentyl)benzo[d]oxazol-2(3H)-one], for which the IC50 at 48 h in series [1], in [2], in series [3], in [4] and in series [6] was more than 25 µg/mL each time. For the same molecule, the IC50 with NF-κB was more than 25 µg/mL.

With `O=c1sc2ccccc2n1CCCCN1CCN(CCCCn2c(=O)sc3ccccc32)CC1` [Compound 3f, 3,3′-(piperazine-1,4-diylbis(butane-4,1-diyl))bis(benzo[d]thiazol-2(3H)-one)], the IC50 at 48 h in series [1], in series [2], in series [3], in [4], in series [5] and in [6] was more than 25 µg/mL throughout. Also, at iNOS, the “iNOS inhibitory activity (in words)” value is “no activity”.

As to `O=c1oc2ccccc2n1CCCCN1CCN(CCn2c(=O)oc3ccccc32)CC1` [Compound 5c, 3-(2-(4-(4-(2-oxobenzo[d]oxazol-3(2H)-yl)butyl)piperazin-1-yl)ethyl)benzo[d]oxazol-2(3H)-one], the IC50 at 48 h in [1], in series [2], in series [3], in series [4], in series [5] and in series [6] was more than 25 µg/mL each time. For the same molecule, the IC50 in the series on NF-κB was more than 25 µg/mL.

One may read the IC50 as the concentration at which inhibition is half-maximal.

These data come from article PMC4467529 (Bioorganic & medicinal chemistry, 2015).
